Data reported in ChEMBL document CHEMBL3400098, “Aza follow-ups to BI 207524, a thumb pocket 1 HCV NS5B polymerase inhibitor. Part 1: Mitigating the genotoxic liability of an aniline metabolite” (Bioorg Med Chem Lett, 2015).

Columns and labels:
Cynomolgus monkey [1] = test: Dose normalized Cmax in cynomolgous monkey at 10 mg/kg, po and 2 mg/kg, iv; assay type: ADME, organism-based, Macaca fascicularis; details: in vivo
Summary of the method: (§1)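 Cynomolgus monkeys fasted overnight, then given 10 mg/kg orally as a suspension in 0.5% methylcellulose, 0.3% Tween-80 and 1% NMP. IV bolus of 2 mg/kg in 70% PEG-400:30% water. Oral values normalized to 5 mg/kg. Plasma analysed by non-compartmental methods.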

Cynomolgus monkey [2] = test: Dose normalized AUC in cynomolgous monkey at 10 mg/kg, po and 2 mg/kg, iv; assay type: ADME, organism-based, Macaca fascicularis; details: in vivo; summary of the method: as §1
Cynomolgus monkey [3] = test: Dose normalized half life in cynomolgous monkey at 10 mg/kg, po and 2 mg/kg, iv; assay type: ADME, organism-based, Macaca fascicularis; details: in vivo; summary of the method: as §1
Cynomolgus monkey [4] = test: Dose normalized volume of distribution at steady state in cynomolgous monkey at 10 mg/kg, po and 2 mg/kg, iv; assay type: ADME, organism-based, Macaca fascicularis; details: in vivo; summary of the method: as §1
[5] = Dose normalized bioavailability in cynomolgous monkey at 10 mg/kg, po and 2 mg/kg, iv; assay type: ADME, organism-based, Macaca fascicularis; details: cynomolgus monkey, in vivo, read-out: F/dose; summary of the method: as §1
Hepatitis C virus [6] = test: Antiviral activity against Hepatitis C virus genotype 1b infected in human Huh cells assessed as inhibition of viral replication by luciferase reporter assay; assay type: functional, cell-based, Hepacivirus hominis
Summary of the method: (§2)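 HCV replicon EC50 determined in duplicate, using either a GT1b luciferase reporter read-out or RT-PCR quantification of replicon RNA.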

[7] = Half life in dog liver microsomes at 2 uM; assay type: ADME, Canis lupus familiaris
Summary of the method: (§3)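 Stability in liver microsomes with 2 µM initial compound concentration; half-life recorded.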

[8] = Cmax in rat at 5 mg/kg, po and 2 mg/kg, iv; assay type: ADME, organism-based; details: in vivo
Summary of the method: (§4)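 Animals fasted overnight. Oral dose given as a suspension in 0.5% methylcellulose, 0.3% Tween-80 and 1% NMP. IV bolus of 2 mg/kg given in 70% PEG-400:30% water. N = 3 per dose and per route. Plasma kept on ice, spun at 4 °C and stored at about −20 °C. Calibration standards prepared in blank plasma, LOQ 7 ng/mL. Non-compartmental analysis.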

[9] = Cmax in dog at 5 mg/kg, po and 2 mg/kg, iv; assay type: ADME, organism-based, Canis lupus familiaris; details: in vivo; summary of the method: as §4
[10] = AUC in rat at 5 mg/kg, po and 2 mg/kg, iv; assay type: ADME, organism-based; details: plasma; summary of the method: as §4
[11] = AUC in dog at 5 mg/kg, po and 2 mg/kg, iv; assay type: ADME, organism-based, Canis lupus familiaris; details: plasma; summary of the method: as §4
[12] = Half life in dog at 5 mg/kg, po and 2 mg/kg, iv; assay type: ADME, organism-based, Canis lupus familiaris; details: in vivo; summary of the method: as §4
[13] = Bioavailability in rat at 5 mg/kg, po and 2 mg/kg, iv; assay type: ADME, organism-based; details: in vivo; summary of the method: as §4
[14] = Clearance in cynomolgous monkey at 2 mg/kg, iv; assay type: ADME, organism-based, Macaca fascicularis; design: dose 2 mg/kg, route intravenous; details: cynomolgus monkey, in vivo; summary of the method: as §4
[15] = Bioavailability in dog at 5 mg/kg, po and 2 mg/kg, iv; assay type: ADME, organism-based, Canis lupus familiaris; details: in vivo; summary of the method: as §4
[16] = Permeability coefficient, Kp for ratio of drug uptake in liver to plasma in rat; assay type: ADME
[17] = Inhibition of Hepatitis C virus genotype 1b C-terminal truncated NS5B RNA dependent RNA polymerase delta21 expressed in Escherichia coli by scintillation proximity assay; design: species or system Hepatitis C virus subtype 1b
Summary of the method: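 Biochemical polymerase inhibition using a C-terminally truncated GT1b NS5BΔ21 construct. Values are the mean of duplicate measurements (n ≥ 2).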

Hepatitis C virus [18] = test: Antiviral activity against Hepatitis C virus genotype 1b infected in human Huh cells assessed as inhibition of viral replication by RT-PCR-based replicon assay; assay type: functional, cell-based, Hepacivirus hominis; summary of the method: as §2
Hepatitis C virus [19] = test: Antiviral activity against Hepatitis C virus genotype 1a infected in human Huh cells assessed as inhibition of viral replication by RT-PCR-based replicon assay; assay type: functional, cell-based, Hepacivirus hominis; details: subtype 1a; summary of the method: as §2
Rattus norvegicus = test: Dose normalized Cmax in rat at 10 mg/kg, po; assay type: ADME, organism-based; design: dose 10 mg/kg, route oral; details: in vivo
Summary of the method: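 Rats dosed orally at 10 mg/kg as a suspension in 0.5% methylcellulose, 0.3% Tween-80 and 1% NMP. Plasma Cmax normalized to 5 mg/kg.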

[20] = Ratio of drug up take in liver to plasma of rat at 5 mg/kg, po measured at 6 hrs post dose; assay type: ADME, organism-based; design: dose 5 mg/kg, route oral
[21] = Half life in cynomolgous monkey liver microsomes at 2 uM; assay type: ADME, Macaca fascicularis; details: cynomolgus monkey; summary of the method: as §3
[22] = Half life in rat at 5 mg/kg, po and 2 mg/kg, iv; assay type: ADME, organism-based; details: in vivo; summary of the method: as §4
[23] = Volume of distribution at steady state in rat at 5 mg/kg, po and 2 mg/kg, iv; assay type: ADME, organism-based; details: in vivo, read-out: Vdss; summary of the method: as §4
[24] = Volume of distribution at steady state in dog at 5 mg/kg, po and 2 mg/kg, iv; assay type: ADME, organism-based, Canis lupus familiaris; details: in vivo, read-out: Vdss; summary of the method: as §4
[25] = Clearance in rat at 2 mg/kg, iv; assay type: ADME, organism-based; design: dose 2 mg/kg, route intravenous; details: in vivo; summary of the method: as §4
[26] = Clearance in dog at 2 mg/kg, iv; assay type: ADME, organism-based, Canis lupus familiaris; design: dose 2 mg/kg, route intravenous; details: in vivo; summary of the method: as §4
[27] = Cytotoxicity against human HuH7 cells assessed as reduction in cell viability by MTT assay; assay type: cell-based; details: Huh-7 cells, read-out: TC50 (the source's name)
Summary of the method: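 Cytotoxicity (TC50) measured by MTT read-out in the Huh-7 cell line.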

[28] = Half life in rat liver microsomes at 2 uM; assay type: ADME; summary of the method: as §3
[29] = Cmax in rat at 5 mg/kg, po; assay type: ADME, organism-based; design: dose 5 mg/kg, route oral; details: in vivo
Summary of the method: (§5)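 Rats fasted overnight, then given a single compound orally at 5 mg/kg in 0.5% methylcellulose, 0.3% Tween-80 and 1% NMP. Plasma Cmax measured. Liver/plasma concentration ratio taken at 8 h for single-compound dosing.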

[30] = Ratio of drug up take in liver to plasma of rat at 5 mg/kg, po measured at 8 hrs post dose; assay type: ADME, organism-based; design: dose 5 mg/kg, route oral; summary of the method: as §5
[31] = Lipophilicity, log D of the compound at pH 7.4; assay type: physicochemical; details: buffer
[32] = Clearance in rhesus monkey at 2 mg/kg, iv; details: in vivo
Macaca mulatta [33] = test: AUC in rhesus monkey at 5 mg/kg, po and 2 mg/kg, iv; details: plasma
[34] = Half life in rhesus monkey liver microsomes at 2 uM
Macaca mulatta [35] = test: Cmax in rhesus monkey at 5 mg/kg, po and 2 mg/kg, iv; details: in vivo
Macaca mulatta [36] = test: Half life in rhesus monkey at 5 mg/kg, po and 2 mg/kg, iv; details: in vivo
Macaca mulatta [37] = test: Bioavailability in rhesus monkey at 5 mg/kg, po and 2 mg/kg, iv; details: in vivo
Macaca mulatta [38] = test: Volume of distribution at steady state in rhesus monkey at 5 mg/kg, po and 2 mg/kg, iv; details: in vivo, read-out: Vdss
[39] = Half life in human liver microsomes at 2 uM; assay type: ADME; summary of the method: as §3
[40] = Permeability from apical to basolateral side of human Caco2 cells; assay type: ADME, cell-based; details: Caco-2, read-out: permeability
Summary of the method: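 Caco-2 permeability measured in the apical-to-basolateral direction, reported in cm/s.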

[41] = Plasma concentration in rat at 4 mg/kg, po as cassette dosing measured at 1 hr post dose; assay type: ADME, organism-based; design: dose 4 mg/kg, route oral
Summary of the method: (§6)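 Cassette dosing: a mixture of 4 compounds, each at 4 mg/kg, given orally to 2 fasted rats in 0.5% methylcellulose, 0.3% Tween-80 and 1% NMP. Plasma sampled at 1 and 2 h. Liver/plasma ratio determined at 2 h.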

[42] = Plasma concentration in rat at 4 mg/kg, po as cassette dosing measured at 2 hrs post dose; assay type: ADME, organism-based; design: dose 4 mg/kg, route oral; summary of the method: as §6
[43] = Ratio of drug up take in liver to plasma of rat at 4 mg/kg, po as cassette dosing measured at 2 hrs post dose; assay type: ADME, organism-based; design: dose 4 mg/kg, route oral; summary of the method: as §6

EC50 (Hepatitis C virus [6]) [nM]	half-life at 2 µM [7] [h]	Cmax [8] [µM]	Cmax [9] [µM]	AUC [10] [µM·h]	AUC [11] [µM·h]	half-life [12] [h]	bioavailability [13] [%]	bioavailability [15] [%]	Kp [16]	IC50 [17] [nM]	EC50 (Hepatitis C virus [18]) [nM]	EC50 (Hepatitis C virus [19]) [nM]	half-life at 2 µM [28] [h]	Cmax [29] [µM]	logD [31]	half-life at 2 µM [39] [h]	Papp A→B [40] [×10⁻⁶ cm/s]	SMILES	CC50 [27] [nM]	other results
13	2.92	3.2	4.1	9.6	38	4.5	19	29	5.5	84	11	29	–	–	–	–	–	CCOc1cc(NC(=O)C2(NC(=O)c3ccc4c(C5CCCC5)c(-c5ncc(Cl)cn5)n(C)c4c3)CCC2)ccc1/C=C/C(=O)O	–	Cmax/dose (Cynomolgus monkey [1]): 4.8 µM; AUC/dose (Cynomolgus monkey [2]): 26 µM·h; t1/2/dose (Cynomolgus monkey [3]): 3 h; Vdss/dose (Cynomolgus monkey [4]): 0.6 L/kg; bioavailability [5]: 72%; clearance [14]: 3.6 mL/min/kg; Cmax/dose (Rattus norvegicus): 3.2 µM; Kp at 6 h [20]: 5.5; half-life at 2 µM [21]: 1.6 h
15	3.65	5.8	10	17	56	6.1	42	40	2.6	85	14	27	1.85	5.9	> 5.9	–	–	CCOc1nc(NC(=O)C2(NC(=O)c3ccc4c(C5CCCC5)c(-c5ncc(Cl)cn5)n(C)c4c3)CCC2)ccc1/C=C/C(=O)O	56000	half-life [22]: 1.5 h; Vd [23]: 0.28 L/kg; Vd [24]: 0.28 L/kg; clearance [25]: 3.1 mL/min/kg; clearance [26]: 0.9 mL/min/kg; Kp at 8 h [30]: 2; clearance [32]: 1.5 mL/min/kg; AUC (Macaca mulatta [33]): 8.9 µM·h; half-life at 2 µM [34]: 0.533 h; Cmax (Macaca mulatta [35]): 2.6 µM; half-life (Macaca mulatta [36]): 2 h; bioavailability (Macaca mulatta [37]): 11%; Vd (Macaca mulatta [38]): 0.06 L/kg
33	–	–	–	–	–	–	–	–	–	85	–	–	1.73	1.8	3	2.42	15	CCOc1cc(NC(=O)C2(NC(=O)c3ccc4c(C5CCCC5)c(-c5ncc(Cl)cn5)n(C)c4c3)CCC2)ncc1/C=C/C(=O)O	> 10000	–
20	–	–	–	–	–	–	–	–	–	110	–	–	2.38	–	3.9	4.58	7.5	CCOc1cc(NC(=O)C2(NC(=O)c3ccc4c(C5CCCC5)c(-c5ncc(Cl)cn5)n(C)c4c3)CCC2)cnc1/C=C/C(=O)O	> 10000	concentration at 1 h [41]: 0.4 µM; concentration at 2 h [42]: 0.1 µM; Kp at 2 h [43]: 5
